Blank lines part the entries; values can stand above or below the compound they belong to. Activity calls are given as the source filed them. The calls are words filed in the database; no cut-off is given here. Positions of bridges follow the written chain, without caps; N, C: chain ends. Non-standard residues stand in square brackets, D forms with d. Residues, ends and D or L forms follow the SMILES beside them. 2Nal = N[C@@H](Cc1ccc2ccccc2c1)C(=O)O; Pen = CC(C)(S)[C@H](N)C(=O)O
Legend:
[1] = biological target: T1, C-X-C chemokine receptor type 4 (Homo sapiens, UniProt P61073); assay: Inhibition of anti-CXCR4 PE antibody clone 12G5 binding to CXCR4 in human CCRF-CEM cells preincubated for 30 mins followed by anti-CXCR4 PE antibody clone 12G5 addition measured after 30 mins by flow cytometric method; assay type: cell-based
In short: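 5×10^5 CCRF-CEM cells (human T leukemia, CXCR4-overexpressing) were preincubated with peptide (10 pM–10 μM) in PBS with 0.2% BSA and 0.1% NaN3 for 30 min at 37 °C, 5% CO2. They were then labeled 30 min with anti-CXCR4 PE antibody (clone 12G5) and read by flow cytometry.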

[2] = biological target: T1, C-X-C chemokine receptor type 4; conditions: 10 nM
[3] = biological target: T1, C-X-C chemokine receptor type 4; assay: Displacement of [125I]-CXCL12 from CXCR4 in human CCRF-CEM cells after 1 hr by gamma counting method; assay type: cell-based
In short: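 CCRF-CEM cells suspended in binding buffer (PBS, 5 mM MgCl2, 1 mM CaCl2, 0.25% BSA, pH 7.4) with competitor from 10 pM to 10 μM and 60 pM 125I-CXCL12 (2200 Ci/mmol) tracer. Bound radioactivity counted on a γ counter after 1 h at 4 °C, expressed as percent of total counts. One-site fit gave IC50; mean ± SD of three experiments.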

[4] = biological target: T2, C-X-C chemokine receptor type 3 (Homo sapiens) (UniProt P49682); assay: Inhibition of anti-CXCR3 FITC antibody clone 1C6/clone 49801 binding to CXCR3 in human COLO205 cells at 0.01 to 10 uM preincubated for 30 mins followed by anti-CXCR3 FITC antibody clone 1C6/clone 49801 addition measured after 30 mins by flow cytometric method; assay type: cell-based
T2 sequence (whole entry): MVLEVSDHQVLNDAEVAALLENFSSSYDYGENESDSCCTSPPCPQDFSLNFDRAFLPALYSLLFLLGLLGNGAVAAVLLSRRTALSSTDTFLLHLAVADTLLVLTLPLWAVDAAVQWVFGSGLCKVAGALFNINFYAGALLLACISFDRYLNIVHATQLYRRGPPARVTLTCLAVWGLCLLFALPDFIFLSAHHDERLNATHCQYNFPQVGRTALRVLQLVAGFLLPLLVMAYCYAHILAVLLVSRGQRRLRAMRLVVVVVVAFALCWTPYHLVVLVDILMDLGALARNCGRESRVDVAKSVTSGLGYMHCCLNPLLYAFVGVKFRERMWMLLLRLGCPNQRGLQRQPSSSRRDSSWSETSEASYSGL
In short: (§1)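 Selectivity runs: peptide preincubated 30 min at 37 °C, 5% CO2 in PBS with 0.2% BSA and 0.1% NaN3, then cells labeled with receptor antibody and read by flow cytometry. CXCR3: COLO205 colorectal cells, anti-CXCR3 FITC antibody. CXCR7: MCF-7 breast cells, anti-CXCR7 APC antibody (clone 11G8). Results given as mean ± SD.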

[5] = biological target: Atypical chemokine receptor 3 (Homo sapiens) (UniProt P25106); assay: Inhibition of anti-CXCR7 APC antibody clone 11G8 binding to CXCR7 in human MCF7 cells at 0.01 to 10 uM preincubated for 30 mins followed by anti-CXCR7 APC antibody clone 11G8 addition measured after 30 mins by flow cytometric method; assay type: cell-based; in short: as §1
[6] = Metabolic stability in 90% human serum assessed as parent compound remaining at 1 mM measured at 15 mins by ESI-RP-HPLC method; assay type: ADME, cell-free; conditions: read-out: Stability
In short: (§2)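 Peptide water solution (1 mM, 10 μL) mixed with 90 μL human serum, giving 0.1 mM peptide in 90% serum, at 37 °C. Aliquots taken at 0, 15, 30, 60, 90 and 120 min. Proteins precipitated with ACN (0.1% TFA) and spun 12 000 rpm, 15 min, 4 °C. Supernatant run on ESI-RP-HPLC; relative amount from A230 peak integration.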

[7] = Metabolic stability in 90% human serum assessed as parent compound remaining at 1 mM measured at 30 mins by ESI-RP-HPLC method; assay type: ADME, cell-free; conditions: read-out: Stability; in short: as §2
[8] = Metabolic stability in 90% human serum assessed as parent compound remaining at 1 mM measured at 60 mins by ESI-RP-HPLC method; assay type: ADME, cell-free; conditions: read-out: Stability; in short: as §2
[9] = Metabolic stability in 90% human serum assessed as parent compound remaining at 1 mM measured at 90 mins by ESI-RP-HPLC method; assay type: ADME, cell-free; conditions: read-out: Stability; in short: as §2
[10] = Metabolic stability in 90% human serum assessed as parent compound remaining at 1 mM measured at 120 mins by ESI-RP-HPLC method; assay type: ADME, cell-free; conditions: read-out: Stability; in short: as §2
[11] = biological target: T1, C-X-C chemokine receptor type 4; conditions: 1 to 100 nM
[12] = biological target: T1, C-X-C chemokine receptor type 4; conditions: 10 nM; remark: listed apart in the source
[13] = biological target: T1, C-X-C chemokine receptor type 4; conditions: 10 nM; remark: listed apart in the source
Serum [14] = assay: Drug level in 90% human serum treated with (4R,7S,10S,13S,16R)-16-((S)-2-((S)-2-amino-5-guanidinopentanamido)propanamido)-7,10-dibenzyl-13-(3-guanidinopropyl)-6,9,12,15-tetraoxo-1,2-dithia-5,8,11,14-tetraazacycloheptadecane-4-carboxylic acid at 1 mM after 15 mins by ESI-RP-HPLC method; assay type: ADME, cell-free; conditions: 0.25 h, 1000 µM; in short: as §2
Serum [15] = assay: Drug level in 90% human serum treated with (4R,7S,10S,13S,16R)-16-((S)-2-((S)-2-amino-5-guanidinopentanamido)propanamido)-7,10-dibenzyl-13-(3-guanidinopropyl)-6,9,12,15-tetraoxo-1,2-dithia-5,8,11,14-tetraazacycloheptadecane-4-carboxylic acid at 1 mM after 30 mins by ESI-RP-HPLC method; assay type: ADME, cell-free; conditions: 0.5 h, 1000 µM; in short: as §2

T1 sequence (P61073 whole entry): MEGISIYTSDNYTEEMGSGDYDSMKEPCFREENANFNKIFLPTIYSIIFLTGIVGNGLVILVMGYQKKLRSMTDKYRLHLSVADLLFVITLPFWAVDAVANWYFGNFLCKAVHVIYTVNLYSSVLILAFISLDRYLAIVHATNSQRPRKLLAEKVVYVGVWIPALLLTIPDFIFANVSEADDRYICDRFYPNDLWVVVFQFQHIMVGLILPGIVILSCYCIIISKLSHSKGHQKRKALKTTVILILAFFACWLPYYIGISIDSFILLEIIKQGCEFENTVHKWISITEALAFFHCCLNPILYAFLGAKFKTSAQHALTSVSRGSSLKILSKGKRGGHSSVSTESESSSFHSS
Sequence of Atypical chemokine receptor 3 (Homo sapiens) (P25106 whole entry): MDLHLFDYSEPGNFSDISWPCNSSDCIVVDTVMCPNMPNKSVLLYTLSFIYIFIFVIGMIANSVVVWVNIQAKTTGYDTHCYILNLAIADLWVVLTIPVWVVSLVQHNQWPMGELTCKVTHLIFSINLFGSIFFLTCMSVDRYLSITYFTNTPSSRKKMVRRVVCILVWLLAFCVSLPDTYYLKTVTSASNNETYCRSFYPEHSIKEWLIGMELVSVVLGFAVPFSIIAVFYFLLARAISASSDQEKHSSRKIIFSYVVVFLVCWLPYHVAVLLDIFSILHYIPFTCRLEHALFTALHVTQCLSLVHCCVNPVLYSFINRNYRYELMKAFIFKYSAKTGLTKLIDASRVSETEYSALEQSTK

SMILES: CC(=O)N[C@@H](CCCNC(=N)N)C(=O)N[C@@H](C)C(=O)N[C@H]1C(=O)N[C@@H](CCCNC(=N)N)C(=O)N[C@@H](Cc2ccccc2)C(=O)N[C@@H](Cc2ccccc2)C(=O)N[C@H](C(=O)O)CSSC1(C)C
- IC50 [1]: > 10000 nM

SMILES: CC(=O)N[C@@H](CCCNC(=N)N)C(=O)N[C@@H](C)C(=O)N[C@@H]1CSSC(C)(C)[C@@H](C(=O)O)NC(=O)[C@H](Cc2ccccc2)NC(=O)[C@H](Cc2cccc3ccccc23)NC(=O)[C@H](CCCNC(=N)N)NC1=O
- IC50 [1]: 3690 nM

SMILES: CC(=O)N[C@@H](CCCNC(=N)N)C(=O)N[C@@H](C)C(=O)N[C@@H]1CSSC(C)(C)[C@@H](C(=O)O)NC(=O)[C@H](Cc2ccccc2)NC(=O)[C@H](Cc2cnc[nH]2)NC(=O)[C@H](CCCNC(=N)N)NC1=O
- IC50 [1]: > 10000 nM

SMILES: CC(=O)N[C@@H](CCCNC(=N)N)C(=O)N[C@@H](C)C(=O)N[C@@H]1CSSC(C)(C)[C@@H](C(=O)O)NC(=O)[C@H](Cc2cnc[nH]2)NC(=O)[C@H](Cc2ccccc2)NC(=O)[C@H](CCCNC(=N)N)NC1=O
- IC50 [1]: 6 nM

SMILES: CC(=O)N[C@@H](CCCNC(=N)N)C(=O)N[C@@H](C)C(=O)N[C@H]1C(=O)N[C@@H](CCCNC(=N)N)C(=O)N[C@@H](Cc2ccccc2)C(=O)N[C@@H](Cc2ccccc2)C(=O)N[C@H](C(=O)O)C(C)(C)SSC1(C)C
- IC50 [1]: 1530 nM

SMILES: c1cc(CN2CCCNCCNCCCNCC2)ccc1CN1CCCNCCNCCCNCC1
- inhibition [2]: inactive

SMILES: CC(=O)N[C@@H](CCCNC(=N)N)C(=O)N[C@@H](C)C(=O)N[C@@H]1CSSC[C@@H](C(=O)O)NC(=O)[C@H](Cc2ccccc2)NC(=O)[C@H](Cc2ccccc2)NC(=O)[C@H](CCCNC(=N)N)NC1=O (Ac-RA[dC]RFFC-OH; disulfide 3-7)
- IC50 [1]: 53 nM
- IC50 [3]: 338 nM

SMILES: CC(=O)N[C@@H](CCCNC(=N)N)C(=O)N[C@@H](C)C(=O)N[C@@H]1CSSC(C)(C)[C@@H](C(=O)O)NC(=O)[C@H](Cc2cnc[nH]2)NC(=O)[C@H](Cc2ccc3ccccc3c2)NC(=O)[C@H](CCCNC(=N)N)NC1=O (Ac-RA[dC]R[2Nal]H[Pen]-OH; disulfide 3-7)
- IC50 [1]: 1.5 nM
- inhibition [4]: inactive
- inhibition [5]: inactive
- remaining at 0.25 h, 1000 µM [6]: 100%
- remaining at 0.5 h, 1000 µM [7]: 100%
- remaining at 1 h, 1000 µM [8]: 100%
- remaining at 1.5 h, 1000 µM [9]: 100%
- remaining at 2 h, 1000 µM [10]: 100%
- inhibition [11]: Active
- inhibition [12]: Active
- inhibition [13]: inactive

SMILES: C[C@H](N)C(=O)N[C@H]1CSSC[C@@H](C(=O)O)NC(=O)[C@H](Cc2ccccc2)NC(=O)[C@H](Cc2ccccc2)NC(=O)[C@H](CCCNC(=N)N)NC1=O (H-ACRFFC-OH; disulfide 2-6)
- Drug metabolism (Serum [14]): Metabolite_Detected

SMILES: N=C(N)NCCC[C@@H]1NC(=O)[C@@H](N)CSSC[C@@H](C(=O)O)NC(=O)[C@H](Cc2ccccc2)NC(=O)[C@H](Cc2ccccc2)NC1=O (H-CRFFC-OH; disulfide 1-5)
- Drug metabolism (Serum [15]): Metabolite_Detected

SMILES: C[C@H](NC(=O)[C@@H](N)CCCNC(=N)N)C(=O)N[C@H]1CSSC[C@@H](C(=O)O)NC(=O)[C@H](Cc2ccccc2)NC(=O)[C@H](Cc2ccccc2)NC(=O)[C@H](CCCNC(=N)N)NC1=O (H-RACRFFC-OH; disulfide 3-7)
- IC50 [1]: 6200 nM
- remaining at 0.25 h, 1000 µM [6]: 67%
- remaining at 0.5 h, 1000 µM [7]: 0%
- remaining at 1 h, 1000 µM [8]: 0%
- remaining at 1.5 h, 1000 µM [9]: 0%
- remaining at 2 h, 1000 µM [10]: 0%

Other lines, results leading:

- IC50 [1]: 22 nM
SMILES: CC(=O)N[C@@H](CCCNC(=N)N)C(=O)N[C@@H](C)C(=O)N[C@@H]1CSSC(C)(C)[C@@H](C(=O)O)NC(=O)[C@H](Cc2ccccc2)NC(=O)[C@H](Cc2ccc3ccccc3c2)NC(=O)[C@H](CCCNC(=N)N)NC1=O

- IC50 [1]: > 10000 nM
SMILES: CC(=O)N[C@@H](CCCNC(=N)N)C(=O)N[C@@H](C)C(=O)N[C@@H]1CSSC(C)(C)[C@@H](C(=O)O)NC(=O)[C@H](Cc2ccc([N+](=O)[O-])cc2)NC(=O)[C@H](Cc2ccccc2)NC(=O)[C@H](CCCNC(=N)N)NC1=O

- IC50 [1]: 70 nM
SMILES: CC(=O)N[C@@H](CCCNC(=N)N)C(=O)N[C@@H](C)C(=O)N[C@@H]1CSSC(C)(C)[C@@H](C(=O)O)NC(=O)[C@H](Cc2ccccc2)NC(=O)[C@H](Cc2ccc(Cl)cc2)NC(=O)[C@H](CCCNC(=N)N)NC1=O

- IC50 [1]: 210 nM
SMILES: CC(=O)N[C@@H](CCCNC(=N)N)C(=O)N[C@@H](C)C(=O)N[C@@H]1CSSC(C)(C)[C@@H](C(=O)O)NC(=O)[C@H](Cc2ccccc2)NC(=O)[C@H](Cc2ccc([N+](=O)[O-])cc2)NC(=O)[C@H](CCCNC(=N)N)NC1=O

- IC50 [1]: 1800 nM
SMILES: CC(=O)N[C@@H](CCCNC(=N)N)C(=O)N[C@@H](C)C(=O)N[C@@H]1CSSC(C)(C)[C@@H](C(=O)O)NC(=O)[C@H](Cc2ccc3ccccc3c2)NC(=O)[C@H](Cc2ccccc2)NC(=O)[C@H](CCCNC(=N)N)NC1=O

- IC50 [1]: 360 nM
SMILES: CC(=O)N[C@@H](CCCNC(=N)N)C(=O)N[C@@H](C)C(=O)N[C@@H]1CSSC(C)(C)[C@@H](C(=O)O)NC(=O)[C@H](Cc2ccc(O)cc2)NC(=O)[C@H](Cc2ccccc2)NC(=O)[C@H](CCCNC(=N)N)NC1=O

- IC50 [1]: 40 nM
SMILES: CC(=O)N[C@@H](CCCNC(=N)N)C(=O)N[C@@H](C)C(=O)N[C@@H]1CSSC(C)(C)[C@@H](C(=O)O)NC(=O)[C@H](Cc2ccccc2)NC(=O)[C@H](Cc2ccccc2)NC(=O)[C@H](CCCNC(=N)N)NC1=O

- IC50 [1]: 2140 nM
SMILES: CC(=O)N[C@@H](CCCNC(=N)N)C(=O)N[C@@H](C)C(=O)N[C@@H]1CSSC(C)(C)[C@@H](C(=O)O)NC(=O)[C@H](Cc2ccccc2)NC(=O)[C@H](Cc2ccc(O)cc2)NC(=O)[C@H](CCCNC(=N)N)NC1=O

- IC50 [1]: 180 nM
SMILES: CC(=O)N[C@@H](CCCNC(=N)N)C(=O)N[C@@H](C)C(=O)N[C@@H]1CSSC(C)(C)[C@@H](C(=O)O)NC(=O)[C@H](Cc2cccc3ccccc23)NC(=O)[C@H](Cc2ccccc2)NC(=O)[C@H](CCCNC(=N)N)NC1=O

- IC50 [1]: 1250 nM
SMILES: CC(=O)N[C@@H](CCCNC(=N)N)C(=O)N[C@@H](C)C(=O)N[C@@H]1CSSC(C)(C)[C@@H](C(=O)O)NC(=O)[C@H](Cc2ccc(Cl)cc2)NC(=O)[C@H](Cc2ccccc2)NC(=O)[C@H](CCCNC(=N)N)NC1=O

From ChEMBL document CHEMBL4028895, “Structure-Activity Relationships and Biological Characterization of a Novel, Potent, and Serum Stable C-X-C Chemokine Receptor Type 4 (CXCR4) Antagonist” (J Med Chem, 2017)
